Reference: ChEMBL document CHEMBL4152188, “Design, synthesis and biological evaluation of C(4) substituted monobactams as antibacterial agents against multidrug-resistant Gram-negative bacteria” (Eur J Med Chem, 2018)
Values after ≈ are worked out from the molar mass of the structure shown.

Key:
Type in all cases: functional
[1] = system: Escherichia coli; assay: Antibacterial activity against extended-spectrum beta-lactamase producing Escherichia coli isolate 212648 after 18 hrs by CLSI broth microdilution method; details: isolate 212648, 18 h
[2] = system: Escherichia coli; assay: Selectivity index, ratio of MIC for against extended-spectrum beta-lactamase producing Escherichia coli isolate 208687 to MIC for extended-spectrum beta-lactamase producing Escherichia coli isolate 208687 in presence of BPL
[3] = system: Escherichia coli; assay: Antibacterial activity against Escherichia coli isolate 210737 after 18 hrs by CLSI broth microdilution method; details: isolate 210737, 18 h
[4] = system: Escherichia coli; assay: Antibacterial activity against extended-spectrum beta-lactamase producing Escherichia coli isolate 208687 after 18 hrs by CLSI broth microdilution method; details: isolate 208687, 18 h
[5] = system: Escherichia coli; assay: Antibacterial activity against extended-spectrum beta-lactamase producing Escherichia coli isolate 208687 after 18 hrs in presence of BPL by CLSI broth microdilution method; details: isolate 208687, 18 h
Method in brief: (§1)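 CLSI broth microdilution against clinical isolates (ESBL E. coli, KPC-2 MDR K. pneumoniae, IMP-4 MDR P. aeruginosa; five per species). Iron limitation: Mueller-Hinton broth supplemented with 16 mg/liter 2,2'-bipyridyl to complex iron and induce iron uptake systems. Read-out: MIC.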

[6] = system: Escherichia coli; assay: Antibacterial activity against Escherichia coli isolate 210737 after 18 hrs in presence of BPL by CLSI broth microdilution method; details: isolate 210737, 18 h; method in brief: as §1
[7] = system: Escherichia coli; assay: Selectivity index, ratio of MIC for against Escherichia coli isolate 210737 to MIC for Escherichia coli isolate 210737 in presence of BPL
[8] = system: Escherichia coli; assay: Antibacterial activity against extended-spectrum beta-lactamase producing Escherichia coli isolate 212648 after 18 hrs in presence of BPL by CLSI broth microdilution method; details: isolate 212648, 18 h; method in brief: as §1
[9] = system: Escherichia coli; assay: Selectivity index, ratio of MIC for against extended-spectrum beta-lactamase producing Escherichia coli isolate 212648 to MIC for extended-spectrum beta-lactamase producing Escherichia coli isolate 212648 in presence of BPL
[10] = system: Escherichia coli; assay: Antibacterial activity against extended-spectrum beta-lactamase producing Escherichia coli isolate 209285 after 18 hrs by CLSI broth microdilution method; details: isolate 209285, 18 h
[11] = system: Escherichia coli; assay: Antibacterial activity against extended-spectrum beta-lactamase producing Escherichia coli isolate 209285 after 18 hrs in presence of BPL by CLSI broth microdilution method; details: isolate 209285, 18 h; method in brief: as §1
[12] = system: Escherichia coli; assay: Selectivity index, ratio of MIC for against extended-spectrum beta-lactamase producing Escherichia coli isolate 209285 to MIC for extended-spectrum beta-lactamase producing Escherichia coli isolate 209285 in presence of BPL
[13] = system: Escherichia coli; assay: Antibacterial activity against extended-spectrum beta-lactamase producing Escherichia coli isolate 106342 after 18 hrs by CLSI broth microdilution method; details: isolate 106342, 18 h
[14] = system: Escherichia coli; assay: Antibacterial activity against extended-spectrum beta-lactamase producing Escherichia coli isolate 106342 after 18 hrs in presence of BPL by CLSI broth microdilution method; details: isolate 106342, 18 h; method in brief: as §1
[15] = system: Escherichia coli; assay: Selectivity index, ratio of MIC for against extended-spectrum beta-lactamase producing Escherichia coli isolate 106342 to MIC for extended-spectrum beta-lactamase producing Escherichia coli isolate 106342 in presence of BPL
[16] = system: Klebsiella pneumoniae; assay: Antibacterial activity against KPC-2 producing Klebsiella pneumoniae isolate 212423 after 18 hrs by CLSI broth microdilution method; details: isolate 212423, 18 h
[17] = system: Klebsiella pneumoniae; assay: Antibacterial activity against KPC-2 producing Klebsiella pneumoniae isolate 212423 after 18 hrs in presence of BPL by CLSI broth microdilution method; details: isolate 212423, 18 h; method in brief: as §1
[18] = system: Klebsiella pneumoniae; assay: Selectivity index, ratio of MIC for against KPC-2 producing Klebsiella pneumoniae isolate 212423 to MIC for against KPC-2 producing Klebsiella pneumoniae isolate 212423 in presence of BPL
[19] = system: Klebsiella pneumoniae; assay: Antibacterial activity against KPC-2 producing Klebsiella pneumoniae isolate 209632 after 18 hrs by CLSI broth microdilution method; details: isolate 209632, 18 h
[20] = system: Klebsiella pneumoniae; assay: Antibacterial activity against KPC-2 producing Klebsiella pneumoniae isolate 209632 after 18 hrs in presence of BPL by CLSI broth microdilution method; details: isolate 209632, 18 h; method in brief: as §1
[21] = system: Klebsiella pneumoniae; assay: Selectivity index, ratio of MIC for against KPC-2 producing Klebsiella pneumoniae isolate 209632 to MIC for against KPC-2 producing Klebsiella pneumoniae isolate 209632 in presence of BPL
[22] = system: Klebsiella pneumoniae; assay: Antibacterial activity against KPC-2 producing Klebsiella pneumoniae isolate 209735 after 18 hrs by CLSI broth microdilution method; details: isolate 209735, 18 h
[23] = system: Klebsiella pneumoniae; assay: Antibacterial activity against KPC-2 producing Klebsiella pneumoniae isolate 209735 after 18 hrs in presence of BPL by CLSI broth microdilution method; details: isolate 209735, 18 h; method in brief: as §1
[24] = system: Klebsiella pneumoniae; assay: Selectivity index, ratio of MIC for against KPC-2 producing Klebsiella pneumoniae isolate 209735 to MIC for against KPC-2 producing Klebsiella pneumoniae isolate 209735 in presence of BPL
[25] = system: Klebsiella pneumoniae; assay: Antibacterial activity against KPC-2 producing Klebsiella pneumoniae isolate 212232 after 18 hrs by CLSI broth microdilution method; details: isolate 212232, 18 h
[26] = system: Klebsiella pneumoniae; assay: Antibacterial activity against KPC-2 producing Klebsiella pneumoniae isolate 212232 after 18 hrs in presence of BPL by CLSI broth microdilution method; details: isolate 212232, 18 h; method in brief: as §1
[27] = system: Klebsiella pneumoniae; assay: Selectivity index, ratio of MIC for against KPC-2 producing Klebsiella pneumoniae isolate 212232 to MIC for against KPC-2 producing Klebsiella pneumoniae isolate 212232 in presence of BPL
[28] = system: Klebsiella pneumoniae; assay: Antibacterial activity against KPC-2 producing Klebsiella pneumoniae isolate 212229 after 18 hrs by CLSI broth microdilution method; details: isolate 212229, 18 h
[29] = system: Klebsiella pneumoniae; assay: Antibacterial activity against KPC-2 producing Klebsiella pneumoniae isolate 212229 after 18 hrs in presence of BPL by CLSI broth microdilution method; details: isolate 212229, 18 h; method in brief: as §1
[30] = system: Klebsiella pneumoniae; assay: Selectivity index, ratio of MIC for against KPC-2 producing Klebsiella pneumoniae isolate 212229 to MIC for against KPC-2 producing Klebsiella pneumoniae isolate 212229 in presence of BPL
[31] = system: Pseudomonas aeruginosa; assay: Antibacterial activity against IMP-4 producing Pseudomonas aeruginosa isolate 212886 after 18 hrs by CLSI broth microdilution method; details: isolate 212886, 18 h
[32] = system: Pseudomonas aeruginosa; assay: Antibacterial activity against IMP-4 producing Pseudomonas aeruginosa isolate 212886 after 18 hrs in presence of BPL by CLSI broth microdilution method; details: isolate 212886, 18 h; method in brief: as §1
[33] = system: Pseudomonas aeruginosa; assay: Selectivity index, ratio of MIC for against IMP-4 producing Pseudomonas aeruginosa isolate 212886 to MIC for against IMP-4 producing Pseudomonas aeruginosa isolate 212886 in presence of BPL
[34] = system: Pseudomonas aeruginosa; assay: Antibacterial activity against IMP-4 producing Pseudomonas aeruginosa isolate 209471 after 18 hrs by CLSI broth microdilution method; details: isolate 209471, 18 h
[35] = system: Pseudomonas aeruginosa; assay: Antibacterial activity against IMP-4 producing Pseudomonas aeruginosa isolate 209471 after 18 hrs in presence of BPL by CLSI broth microdilution method; details: isolate 209471, 18 h; method in brief: as §1
[36] = system: Pseudomonas aeruginosa; assay: Selectivity index, ratio of MIC for against IMP-4 producing Pseudomonas aeruginosa isolate 209471 to MIC for against IMP-4 producing Pseudomonas aeruginosa isolate 209471 in presence of BPL
[37] = system: Pseudomonas aeruginosa; assay: Antibacterial activity against IMP-4 producing Pseudomonas aeruginosa isolate 208247 after 18 hrs by CLSI broth microdilution method; details: isolate 208247, 18 h
[38] = system: Pseudomonas aeruginosa; assay: Antibacterial activity against IMP-4 producing Pseudomonas aeruginosa isolate 208247 after 18 hrs in presence of BPL by CLSI broth microdilution method; details: isolate 208247, 18 h; method in brief: as §1
[39] = system: Pseudomonas aeruginosa; assay: Selectivity index, ratio of MIC for against IMP-4 producing Pseudomonas aeruginosa isolate 208247 to MIC for against IMP-4 producing Pseudomonas aeruginosa isolate 208247 in presence of BPL
[40] = system: Pseudomonas aeruginosa; assay: Antibacterial activity against IMP-4 producing Pseudomonas aeruginosa isolate 209321 after 18 hrs by CLSI broth microdilution method; details: isolate 209321, 18 h
[41] = system: Pseudomonas aeruginosa; assay: Antibacterial activity against IMP-4 producing Pseudomonas aeruginosa isolate 209321 after 18 hrs in presence of BPL by CLSI broth microdilution method; details: isolate 209321, 18 h; method in brief: as §1
[42] = system: Pseudomonas aeruginosa; assay: Selectivity index, ratio of MIC for against IMP-4 producing Pseudomonas aeruginosa isolate 209321 to MIC for against IMP-4 producing Pseudomonas aeruginosa isolate 209321 in presence of BPL
[43] = system: Pseudomonas aeruginosa; assay: Antibacterial activity against IMP-4 producing Pseudomonas aeruginosa isolate 207272 after 18 hrs by CLSI broth microdilution method; details: isolate 207272, 18 h
[44] = system: Pseudomonas aeruginosa; assay: Antibacterial activity against IMP-4 producing Pseudomonas aeruginosa isolate 207272 after 18 hrs in presence of BPL by CLSI broth microdilution method; details: isolate 207272, 18 h; method in brief: as §1
[45] = system: Pseudomonas aeruginosa; assay: Selectivity index, ratio of MIC for against IMP-4 producing Pseudomonas aeruginosa isolate 207272 to MIC for against IMP-4 producing Pseudomonas aeruginosa isolate 207272 in presence of BPL

Question: `CC(C)C(O/N=C(\C(=O)N[C@@H]1C(=O)N(S(=O)(=O)O)[C@@H]1COC(=O)C1CN(C(=O)c2ccc(O)c(O)c2Cl)C1)c1csc(N)n1)c1cc(=O)c(O)cn1O` (stereo not given in full) was tested. Which MIC [1] did it give?
Answer: The MIC was 16 µg/mL (≈ 20 µM).

Question: What about the “Selectivity Index” value [2] of the same compound?
Answer: The value was 8.

Question: And the MIC [3]?
Answer: Its MIC is > 64 µg/mL.

Question: And the MIC [4]?
Answer: The MIC was 16 µg/mL (≈ 20 µM).

Question: What about the MIC [5] of the same compound?
Answer: Its MIC is 2 µg/mL.

Question: And the MIC [6]?
Answer: The MIC was 64 µg/mL.

Question: And the “Selectivity Index” value [7]?
Answer: Its value is 1 - 8.

Question: And the MIC [8]?
Answer: Its MIC is 16 µg/mL.

Question: What about the “Selectivity Index” value [9] of the same compound?
Answer: The value was 1.

Question: And the MIC [10]?
Answer: The MIC was 16 µg/mL (≈ 20 µM).

Question: What about the MIC [11] of the same compound?
Answer: Its MIC is 8 µg/mL.

Question: What about the “Selectivity Index” value [12] of the same compound?
Answer: Its value is 2.

Question: And the MIC [13]?
Answer: The MIC was 8 µg/mL (≈ 10 µM).

Question: What about the MIC [14] of the same compound?
Answer: The MIC was 4 µg/mL.

Question: What about the “Selectivity Index” value [15] of the same compound?
Answer: The value was 2.

Question: What about the MIC [16] of the same compound?
Answer: The MIC was > 64 µg/mL.

Question: And the MIC [17]?
Answer: Its MIC is 8 µg/mL.

Question: What about the “Selectivity Index” value [18] of the same compound?
Answer: The value was >8.

Question: And the MIC [19]?
Answer: Its MIC is > 64 µg/mL.

Question: And the MIC [20]?
Answer: The MIC was 8 µg/mL.

Question: And the “Selectivity Index” value [21]?
Answer: Its value is >8.

Question: What about the MIC [22] of the same compound?
Answer: The MIC was > 64 µg/mL.

Question: And the MIC [23]?
Answer: The MIC was 8 µg/mL.

Question: And the “Selectivity Index” value [24]?
Answer: Its value is >8.

Question: What about the MIC [25] of the same compound?
Answer: The MIC was > 64 µg/mL.

Question: What about the MIC [26] of the same compound?
Answer: Its MIC is 4 µg/mL.

Question: And the “Selectivity Index” value [27]?
Answer: Its value is >16.

Question: What about the MIC [28] of the same compound?
Answer: The MIC was > 64 µg/mL.

Question: What about the MIC [29] of the same compound?
Answer: The MIC was 8 µg/mL.

Question: What about the “Selectivity Index” value [30] of the same compound?
Answer: The value was >8.

Question: And the MIC [31]?
Answer: The MIC was > 64 µg/mL.

Question: What about the MIC [32] of the same compound?
Answer: Its MIC is > 64 µg/mL.

Question: What about the “Selectivity Index” value [33] of the same compound?
Answer: Its value is 1 - 2.

Question: And the MIC [34]?
Answer: Its MIC is 64 µg/mL (≈ 80 µM).

Question: What about the MIC [35] of the same compound?
Answer: Its MIC is 32 µg/mL.

Question: And the “Selectivity Index” value [36]?
Answer: Its value is 2.

Question: What about the MIC [37] of the same compound?
Answer: Its MIC is 32 µg/mL (≈ 40 µM).

Question: What about the MIC [38] of the same compound?
Answer: Its MIC is 32 µg/mL.

Question: What about the “Selectivity Index” value [39] of the same compound?
Answer: The value was 1.

Question: And the MIC [40]?
Answer: Its MIC is 64 µg/mL (≈ 80 µM).

Question: And the MIC [41]?
Answer: The MIC was 32 µg/mL.

Question: And the “Selectivity Index” value [42]?
Answer: Its value is 2.

Question: And the MIC [43]?
Answer: Its MIC is 32 µg/mL (≈ 40 µM).

Question: And the MIC [44]?
Answer: The MIC was 16 µg/mL.

Question: And the “Selectivity Index” value [45]?
Answer: The value was 2.
